Experimental data from ChEMBL document CHEMBL1142148, “Antibiotic susceptibility profile of bifidobacteria as affected by oxgall, acid, and hydrogen peroxide stress” (2007).
≈ marks a conversion by molar mass, not a printed value.

Assays:
[1] = system: Bifidobacterium longum; assay: Antimicrobial activity against 90 mins oxgall-stressed Bifidobacterium longum ATCC 15708 after 18 hrs; type: functional
How it was run: (§1)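 Cells pelleted from mid-log MRS culture and resuspended in MRS (initial pH 6.5) with 0.3% (wt/vol) oxgall for 90 min anaerobically at 37°C. They were then regrown in MRS pH 6.5 for 24 h (footnote: 18 h) anaerobically and tested for MIC by the same broth microdilution assay. Median of four repetitions.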

[2] = system: Bifidobacterium longum; assay: Antimicrobial activity against Bifidobacterium longum P/N 601377; type: functional
How it was run: (§2)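 Broth microdilution in MRS plus 0.05% L-cysteine-HCl. Mid-log culture adjusted to OD650 0.1, giving about 2.5 × 10^4 to 5.0 × 10^4 CFU/well, then added to twofold serial dilutions of agent. Plates incubated anaerobically at 37°C for 18 h and read at OD650. MIC is the lowest concentration matching the uninoculated blank OD, taken as the median of four repeats.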

[3] = system: Bifidobacterium bifidum; assay: Antimicrobial activity against Bifidobacterium bifidum ATCC 15696; type: functional; how it was run: as §2
[4] = system: Bifidobacterium pseudolongum; assay: Antimicrobial activity against Bifidobacterium pseudolongum ATCC 25562; type: functional; how it was run: as §2
[5] = system: Bifidobacterium thermophilum; assay: Antimicrobial activity against Bifidobacterium thermophilum ATCC 25866; type: functional; how it was run: as §2
[6] = Antimicrobial activity against 90 mins oxgall-stressed Bifidobacterium infantis ATCC 15697 after 18 hrs; type: functional, Bifidobacterium longum subsp. infantis; conditions: Bifidobacterium longum; how it was run: as §1
[7] = system: Bifidobacterium bifidum; assay: Antimicrobial activity against 90 mins hydrogen peroxide-stressed Bifidobacterium bifidum BB12 after 18 hrs; type: functional
How it was run: (§3)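 Stress applied for 90 min at 37°C under anaerobic conditions, using MRS (initial pH 6.5) containing H2O2 at each strain's own inhibitory concentration. The H2O2 level was set beforehand by microplate tolerance testing. Challenged cells were regrown in MRS for 24 h (footnote: 18 h) before MIC testing by broth microdilution. Median of four repetitions.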

[8] = system: Bifidobacterium bifidum; assay: Antimicrobial activity against 60 min 1 M HCl-stressed Bifidobacterium bifidum BB12 after 18 hrs; type: functional
How it was run: (§4)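 Mid-log MRS culture pelleted and resuspended in MRS broth brought to pH 2.0 with 1 M HCl, held anaerobically at 37°C for 60 min, then subcultured in MRS (pH 6.5) for 24 h anaerobically before MIC testing by broth microdilution (as for unstressed cells). Table footnote gives 18 h anaerobic regrowth after the stress. MIC is the median of four repetitions.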

[9] = Antimicrobial activity against 60 min 1 M HCl-stressed Bifidobacterium infantis ATCC 15697 after 18 hrs; type: functional, Bifidobacterium longum subsp. infantis; conditions: Bifidobacterium longum; how it was run: as §4
[10] = system: Bifidobacterium bifidum; assay: Antimicrobial activity against 90 mins oxgall-stressed Bifidobacterium bifidum BB12 after 18 hrs; type: functional; how it was run: as §1
[11] = system: Bifidobacterium longum; assay: Antimicrobial activity against 90 mins hydrogen peroxide-stressed Bifidobacterium longum ATCC 15708 after 18 hrs; type: functional; how it was run: as §3
[12] = system: Bifidobacterium pseudolongum; assay: Antimicrobial activity against 90 mins oxgall-stressed Bifidobacterium pseudolongum ATCC 25562 after 18 hrs; type: functional; how it was run: as §1
[13] = system: Bifidobacterium breve; assay: Antimicrobial activity against Bifidobacterium breve ATCC 15700; type: functional; how it was run: as §2
[14] = system: Bifidobacterium longum; assay: Antimicrobial activity against Bifidobacterium longum ATCC 15707; type: functional; how it was run: as §2
[15] = system: Bifidobacterium breve; assay: Antimicrobial activity against 90 mins oxgall-stressed Bifidobacterium breve ATCC 15700 after 18 hrs; type: functional; how it was run: as §1
[16] = system: Bifidobacterium breve; assay: Antimicrobial activity against Bifidobacterium breve R0070; type: functional; how it was run: as §2
[17] = system: Bifidobacterium pseudolongum; assay: Antimicrobial activity against 60 min 1 M HCl-stressed Bifidobacterium pseudolongum ATCC 25562 after 18 hrs; type: functional; how it was run: as §4
[18] = system: Bifidobacterium breve; assay: Antimicrobial activity against 60 min 1 M HCl-stressed Bifidobacterium breve R0070 after 18 hrs; type: functional; how it was run: as §4
[19] = system: Bifidobacterium breve; assay: Antimicrobial activity against 90 mins oxgall-stressed Bifidobacterium breve R0070 after 18 hrs; type: functional; how it was run: as §1
[20] = Antimicrobial activity against Bifidobacterium infantis ATCC 15697; type: functional, Bifidobacterium longum subsp. infantis; conditions: Bifidobacterium longum; how it was run: as §2
[21] = system: Bifidobacterium animalis; assay: Antimicrobial activity against 90 mins oxgall-stressed Bifidobacterium animalis ATCC 27536 after 18 hrs; type: functional; how it was run: as §1
[22] = system: Bifidobacterium bifidum; assay: Antimicrobial activity against Bifidobacterium bifidum R0071; type: functional; how it was run: as §2
[23] = system: Bifidobacterium bifidum; assay: Antimicrobial activity against 90 mins oxgall-stressed Bifidobacterium bifidum R0071 after 18 hrs; type: functional; how it was run: as §1
[24] = system: Bifidobacterium bifidum; assay: Antimicrobial activity against Bifidobacterium bifidum BB12; type: functional; how it was run: as §2
[25] = system: Bifidobacterium animalis; assay: Antimicrobial activity against Bifidobacterium animalis ATCC 27536; type: functional; how it was run: as §2
[26] = system: Bifidobacterium bifidum; assay: Antimicrobial activity against 90 mins hydrogen peroxide-stressed Bifidobacterium bifidum R0071 after 18 hrs; type: functional; how it was run: as §3
[27] = system: Bifidobacterium longum; assay: Antimicrobial activity against 90 mins hydrogen peroxide-stressed Bifidobacterium longum ATCC 15707 after 18 hrs; type: functional; how it was run: as §3
[28] = system: Bifidobacterium longum; assay: Antimicrobial activity against 60 min 1 M HCl-stressed Bifidobacterium longum R0175 after 18 hrs; type: functional; how it was run: as §4
[29] = system: Bifidobacterium longum; assay: Antimicrobial activity against 90 mins oxgall-stressed Bifidobacterium longum R0175 after 18 hrs; type: functional; how it was run: as §1
[30] = system: Bifidobacterium breve; assay: Antimicrobial activity against 90 mins hydrogen peroxide-stressed Bifidobacterium breve R0070 after 18 hrs; type: functional; how it was run: as §3
[31] = system: Bifidobacterium longum; assay: Antimicrobial activity against 90 mins oxgall-stressed Bifidobacterium longum P/N 601377 after 18 hrs; type: functional; how it was run: as §1
[32] = system: Bifidobacterium breve; assay: Antimicrobial activity against 60 min 1 M HCl-stressed Bifidobacterium breve ATCC 15700 after 18 hrs; type: functional; how it was run: as §4
[33] = system: Bifidobacterium bifidum; assay: Antimicrobial activity against 90 mins oxgall-stressed Bifidobacterium bifidum ATCC 15696 after 18 hrs; type: functional; how it was run: as §1
[34] = system: Bifidobacterium bifidum; assay: Antimicrobial activity against 60 min 1 M HCl-stressed Bifidobacterium bifidum R0071 after 18 hrs; type: functional; how it was run: as §4
[35] = system: Bifidobacterium thermophilum; assay: Antimicrobial activity against 90 mins hydrogen peroxide-stressed Bifidobacterium thermophilum ATCC 25866 after 18 hrs; type: functional; how it was run: as §3
[36] = system: Bifidobacterium thermophilum; assay: Antimicrobial activity against 60 min 1 M HCl-stressed Bifidobacterium thermophilum ATCC 25866 after 18 hrs; type: functional; how it was run: as §4
[37] = system: Bifidobacterium thermophilum; assay: Antimicrobial activity against 90 mins oxgall-stressed Bifidobacterium thermophilum ATCC 25866 after 18 hrs; type: functional; how it was run: as §1
[38] = system: Bifidobacterium breve; assay: Antimicrobial activity against 90 mins hydrogen peroxide-stressed Bifidobacterium breve ATCC 15700 after 18 hrs; type: functional; how it was run: as §3
[39] = system: Bifidobacterium longum; assay: Antimicrobial activity against 90 mins hydrogen peroxide-stressed Bifidobacterium longum R0175 after 18 hrs; type: functional; how it was run: as §3
[40] = system: Bifidobacterium animalis; assay: Antimicrobial activity against 60 min 1 M HCl-stressed Bifidobacterium animalis ATCC 27536 after 18 hrs; type: functional; how it was run: as §4
[41] = system: Bifidobacterium longum; assay: Antimicrobial activity against 90 mins hydrogen peroxide-stressed Bifidobacterium longum P/N 601377 after 18 hrs; type: functional; how it was run: as §3
[42] = system: Bifidobacterium longum; assay: Antimicrobial activity against Bifidobacterium longum R0175; type: functional; how it was run: as §2
[43] = system: Bifidobacterium longum; assay: Antimicrobial activity against 60 min 1 M HCl-stressed Bifidobacterium longum ATCC 15707 after 18 hrs; type: functional; how it was run: as §4
[44] = system: Bifidobacterium animalis; assay: Antimicrobial activity against 90 mins hydrogen peroxide-stressed Bifidobacterium animalis ATCC 27536 after 18 hrs; type: functional; how it was run: as §3
[45] = system: Bifidobacterium longum; assay: Antimicrobial activity against 60 min 1 M HCl-stressed Bifidobacterium longum P/N 601377 after 18 hrs; type: functional; how it was run: as §4
[46] = system: Bifidobacterium longum; assay: Antimicrobial activity against Bifidobacterium longum ATCC 15708; type: functional; how it was run: as §2
[47] = system: Bifidobacterium longum; assay: Antimicrobial activity against 90 mins oxgall-stressed Bifidobacterium longum ATCC 15707 after 18 hrs; type: functional; how it was run: as §1

O=C(N[C@H](CO)[C@H](O)c1ccc([N+](=O)[O-])cc1)C(Cl)Cl [CHLORAMPHENICOL]
MIC [1]: 0.98 µg/mL (≈ 3.03 µM) | MIC [2]: 3.9 µg/mL (≈ 12.1 µM) | MIC [3]: 1.9 µg/mL (≈ 5.88 µM) | MIC [4]: 7.8 µg/mL (≈ 24.1 µM) | MIC [5]: 7.8 µg/mL (≈ 24.1 µM) | MIC [6]: 0.98 µg/mL (≈ 3.03 µM) | MIC [7]: 1.9 µg/mL (≈ 5.88 µM) | MIC [8]: 1.9 µg/mL (≈ 5.88 µM) | MIC [9]: 0.98 µg/mL (≈ 3.03 µM) | MIC [10]: 1.9 µg/mL (≈ 5.88 µM) | MIC [11]: 3.9 µg/mL (≈ 12.1 µM) | MIC [12]: 0.98 µg/mL (≈ 3.03 µM) | MIC [13]: 7.8 µg/mL (≈ 24.1 µM) | MIC [14]: 15.6 µg/mL (≈ 48.3 µM) | MIC [15]: 3.9 µg/mL (≈ 12.1 µM) | MIC [16]: 7.8 µg/mL (≈ 24.1 µM) | MIC [17]: 3.9 µg/mL (≈ 12.1 µM) | MIC [18]: 3.9 µg/mL (≈ 12.1 µM) | MIC [19]: 3.9 µg/mL (≈ 12.1 µM) | MIC [20]: 62.5 µg/mL (≈ 193 µM) | MIC [21]: 1.9 µg/mL (≈ 5.88 µM) | MIC [22]: 1.9 µg/mL (≈ 5.88 µM) | MIC [23]: 3.9 µg/mL (≈ 12.1 µM) | MIC [24]: 1.9 µg/mL (≈ 5.88 µM) | MIC [25]: 7.8 µg/mL (≈ 24.1 µM) | MIC [26]: 1.9 µg/mL (≈ 5.88 µM) | MIC [27]: 1.9 µg/mL (≈ 5.88 µM) | MIC [28]: 3.9 µg/mL (≈ 12.1 µM) | MIC [29]: 1.9 µg/mL (≈ 5.88 µM) | MIC [30]: 1.9 µg/mL (≈ 5.88 µM) | MIC [31]: 1.9 µg/mL (≈ 5.88 µM) | MIC [32]: 62.5 µg/mL (≈ 193 µM) | MIC [33]: 3.9 µg/mL (≈ 12.1 µM) | MIC [34]: 7.8 µg/mL (≈ 24.1 µM) | MIC [35]: 1.9 µg/mL (≈ 5.88 µM) | MIC [36]: 3.9 µg/mL (≈ 12.1 µM) | MIC [37]: 3.9 µg/mL (≈ 12.1 µM) | MIC [38]: 1.9 µg/mL (≈ 5.88 µM) | MIC [39]: 1.9 µg/mL (≈ 5.88 µM) | MIC [40]: 1.9 µg/mL (≈ 5.88 µM) | MIC [41]: 1.9 µg/mL (≈ 5.88 µM) | MIC [42]: 7.8 µg/mL (≈ 24.1 µM) | MIC [43]: 7.8 µg/mL (≈ 24.1 µM) | MIC [44]: 3.9 µg/mL (≈ 12.1 µM) | MIC [45]: 1.9 µg/mL (≈ 5.88 µM) | MIC [46]: 31.2 µg/mL (≈ 96.6 µM) | MIC [47]: 1.9 µg/mL (≈ 5.88 µM)
